According to ChEMBL document CHEMBL4130629 (J Med Chem, 2018):
Converted amounts (≈) assume the structure as drawn.

What was measured:
Cytochrome P450 3A4 = Cytochrome P450 3A4 (Homo sapiens, UniProt P08684); assay: Inhibition of CYP3A4 (unknown origin); format: ADME
[1] = Oral bioavailability in Sprague-Dawley rat at 5 mg/kg; format: ADME, organism-based; details: in vivo
How it was run: (§1)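 Male Sprague-Dawley rats (300−350 g) with jugular vein and/or bile duct cannulas, n = 3 per route; dosed as a solution in PEG-400/ethanol (90/10). The iv dose was 1 mg/kg given as a 0.5 min bolus, with jugular blood sampled from 2 to 1440 min. The po dose was 5 mg/kg after an overnight fast, sampled from 15 to 1440 min. Plasma was taken from EDTA blood.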

[2] = Metabolic stability in rat liver microsomes assessed as parent compound remaining after 10 mins; format: ADME, microsome; details: read-out: Stability
How it was run: (§2)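 Compound at 3 μM was incubated with human or rat liver microsomes, and the percentage of parent compound remaining was measured after 10 min.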

[3] = Metabolic stability in human liver microsomes assessed as parent compound remaining after 10 mins; format: ADME, microsome; details: read-out: Stability; how it was run: as §2
[4] = Half life in Sprague-Dawley rat at 1 mg/kg, iv; format: ADME, organism-based; details: in vivo
[5] = Volume of distribution at steady state in Sprague-Dawley rat at 1 mg/kg, iv; format: ADME, organism-based; details: in vivo, read-out: Vdss; how it was run: as §1
[6] = test system: Human immunodeficiency virus 1; assay: Antiviral activity against ENV pseudotyped CCR5-tropic HIV1 […] infected in human HeLa67 cells after 3 days by luciferase reporter gene assay; format: functional, organism-based; details: Human immunodeficiency virus 1, HeLa67, 72 h
How it was run: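 Single-cycle infection with env-deleted, luciferase-reporter HIV-1 pseudotyped with the JRFL (CCR5) envelope, supplied by transfection; viral titers normalized by luminescence without compound. HeLa 67 cells were infected in the presence of compounds given as 3-fold serial dilutions made from 30 mM DMSO stocks.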

MT2 = assay: Cytotoxicity against human MT2 cells assessed as decrease in cell viability after 3 days […]; format: functional; details: MT2, 72 h
[7] = Permeability in human Caco2 cells; format: ADME, cell-based; details: Caco-2, read-out: permeability
[8] = AUC in Sprague-Dawley rat at 5 mg/kg, po after 24 hrs; format: ADME, organism-based; parameters: time < 24 hr, dose 5 mg/kg, route oral; details: in vivo; how it was run: as §1
Homo sapiens = assay: Prodrug activation in normal healthy human assessed as BMS-626529 formation at 100 to 1000 mg dosed as standard capsule formulation; format: organism-based; details: in vivo, po
How it was run: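 Single ascending dose phase 1 trial in normal healthy volunteers: prodrug given as a standard capsule at 100, 200, 400, 600, 800 and 1000 mg. Plasma exposure of the parent drug was measured.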

[9] = Stability of the compound under acidic condition at 37 degC after 24 hrs; format: physicochemical
How it was run: (§3)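 Aqueous solubility was measured across pH 1.5–8.2 at room temperature. Solution stability under acidic and neutral conditions, and solid-state stability, were followed for at least 24 h at 37 °C.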

[10] = Prodrug activation in beagle dog plasma assessed as BMS-626529 formation 125 mg/kg, po bid; format: organism-based, Canis lupus familiaris; details: in vivo
[11] = Stability of the compound under neutral condition at 37 degC after 24 hrs; format: physicochemical; how it was run: as §3
[12] = Stability of the compound in solid state at 37 degC after 24 hrs; format: physicochemical; how it was run: as §3
[13] = Prodrug activation in beagle dog plasma assessed as BMS-626529 formation 46 mg/kg, po bid; format: organism-based, Canis lupus familiaris; details: in vivo
[14] = Aqueous solubility of the compound at pH 1.5 to 8.2; format: physicochemical; details: buffer; how it was run: as §3
[15] = Prodrug activation in Sprague-Dawley rat plasma assessed as BMS-626529 formation at 200 mg/kg, po after 3 hrs; format: organism-based; details: in vivo
How it was run: (§4)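 Rats were dosed orally with parent (solution in PEG-400/EtOH/0.1 N NaOH at ≤25 mg/kg; suspension at 200 mg/kg) or with prodrug as an aqueous solution. Plasma AUC of the parent drug was compared between the two.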

[16] = target: T1, Alkaline phosphatase, placental type (Homo sapiens, UniProt P05187); assay: Prodrug activation in human hepatocytes assessed as BMS-626529 formation; format: cell-based
T1 sequence (P05187 whole entry): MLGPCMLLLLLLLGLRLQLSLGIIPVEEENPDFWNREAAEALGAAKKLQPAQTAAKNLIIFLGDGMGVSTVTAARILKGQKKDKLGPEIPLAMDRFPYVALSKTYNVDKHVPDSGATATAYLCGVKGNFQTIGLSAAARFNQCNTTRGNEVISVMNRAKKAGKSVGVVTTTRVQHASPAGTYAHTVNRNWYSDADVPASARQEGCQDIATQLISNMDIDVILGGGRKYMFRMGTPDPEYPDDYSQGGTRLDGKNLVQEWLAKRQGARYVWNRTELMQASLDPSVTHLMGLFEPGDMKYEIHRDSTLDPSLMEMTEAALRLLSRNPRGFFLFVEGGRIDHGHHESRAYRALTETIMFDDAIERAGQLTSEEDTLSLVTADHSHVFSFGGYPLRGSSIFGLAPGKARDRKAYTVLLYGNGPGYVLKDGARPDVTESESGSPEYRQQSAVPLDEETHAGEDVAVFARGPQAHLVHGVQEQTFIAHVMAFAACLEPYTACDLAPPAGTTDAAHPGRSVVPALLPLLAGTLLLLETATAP

[17] = Prodrug activation in Sprague-Dawley rat plasma assessed as BMS-626529 formation at <= 25 mg/kg, po after 3 hrs; format: organism-based; details: in vivo; how it was run: as §4
[18] = target: T1, Alkaline phosphatase, placental type; assay: Prodrug activation assessed as human placental alkaline phosphatase mediated BMS-626529 formation; details: isolated protein
Canis familiaris [19] = assay: Toxicity in beagle dog assessed as rapid emesis at 250 mg/kg, po qd; format: organism-based, Canis lupus familiaris; details: in vivo
[20] = Aqueous solubility of the compound at pH 1; format: physicochemical; details: buffer
How it was run: (§5)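 Crystalline solid sample; aqueous solubility measured in buffers at the stated pH.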

[21] = Drug uptake in Sprague-Dawley rat plasma assessed as BMS-626529 level at 200 mg/kg, po after 3 hrs; format: ADME, organism-based; details: in vivo
Rattus norvegicus = assay: Oral bioavailability in Sprague-Dawley rat assessed as BMS-626529 formation at 5 mg/kg; format: ADME, organism-based; details: in vivo
Cynomolgus monkey = assay: Oral bioavailability in cynomolgus monkey assessed as BMS-626529 formation at 5 mg/kg administered via gavage; format: ADME, organism-based, Macaca fascicularis; details: in vivo
[22] = Drug uptake in Sprague-Dawley rat plasma assessed as BMS-626529 level at <= 25 mg/kg, po after 3 hrs; format: ADME, organism-based; details: in vivo; how it was run: as §4
[23] = test system: Human immunodeficiency virus 1; assay: Antiviral activity against recombinant pseudotyped HIV1 subtype B infected in human U87 cells expressing CD4/CCR5/CXCR4 by luciferase reporter gene assay; format: functional, organism-based; details: Human immunodeficiency virus 1, subtype B, U-87 MG
[24] = target: Envelope glycoprotein gp160 (Human immunodeficiency virus 1) (UniProt Q6QLK5); assay: Binding affinity to HIV-1 JRFL gp120 assessed as half life for dissociation
Chain of Envelope glycoprotein gp160 (Human immunodeficiency virus 1) (Q6QLK5 1-814): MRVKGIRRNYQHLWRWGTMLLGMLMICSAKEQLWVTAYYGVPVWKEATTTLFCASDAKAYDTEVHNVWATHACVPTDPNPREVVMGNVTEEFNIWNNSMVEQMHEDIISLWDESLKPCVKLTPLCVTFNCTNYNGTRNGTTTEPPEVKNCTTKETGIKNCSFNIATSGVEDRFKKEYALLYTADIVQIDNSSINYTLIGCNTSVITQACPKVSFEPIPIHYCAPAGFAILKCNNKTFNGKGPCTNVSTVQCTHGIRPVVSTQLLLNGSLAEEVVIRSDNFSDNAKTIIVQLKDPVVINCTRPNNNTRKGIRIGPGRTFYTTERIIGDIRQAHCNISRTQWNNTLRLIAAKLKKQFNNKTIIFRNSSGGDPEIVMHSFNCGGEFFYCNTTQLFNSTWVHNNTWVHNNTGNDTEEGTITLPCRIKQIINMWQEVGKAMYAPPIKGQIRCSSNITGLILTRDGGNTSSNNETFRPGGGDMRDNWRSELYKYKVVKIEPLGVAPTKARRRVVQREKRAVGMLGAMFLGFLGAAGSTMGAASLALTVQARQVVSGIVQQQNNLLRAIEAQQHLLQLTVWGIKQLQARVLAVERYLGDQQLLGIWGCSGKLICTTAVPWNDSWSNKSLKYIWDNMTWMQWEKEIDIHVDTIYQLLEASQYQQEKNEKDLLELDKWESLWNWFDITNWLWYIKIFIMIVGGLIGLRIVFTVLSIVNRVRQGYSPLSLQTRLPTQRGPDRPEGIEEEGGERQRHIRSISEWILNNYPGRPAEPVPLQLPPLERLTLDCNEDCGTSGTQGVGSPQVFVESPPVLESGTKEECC

[25] = test system: Human immunodeficiency virus 1; assay: Antiviral activity against recombinant pseudotyped HIV1 subtype A infected in human U87 cells expressing CD4/CCR5/CXCR4 by luciferase reporter gene assay; format: functional, organism-based; details: Human immunodeficiency virus 1, subtype A, U-87 MG
[26] = AUC in beagle dog at 5 mg/kg, po; format: ADME, organism-based, Canis lupus familiaris; details: in vivo
How it was run: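 Crossover study in three male beagle dogs (12 ± 0.4 kg) with a one-week washout between routes; dosed in PEG-400/ethanol (90/10) with pH adjusted by 0.1 N NaOH. After an overnight fast, 5 mg/kg was given by oral gavage. Serial blood was drawn before dosing and at 15–1440 min.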

[27] = Aqueous solubility of the compound at pH 10; format: physicochemical; details: buffer; how it was run: as §5
[28] = test system: Human immunodeficiency virus 1; assay: Antiviral activity against recombinant pseudotyped HIV1 subtype C infected in human U87 cells expressing CD4/CCR5/CXCR4 by luciferase reporter gene assay; format: functional, organism-based; details: Human immunodeficiency virus 1, subtype C, U-87 MG
Canis familiaris [29] = assay: Oral bioavailability in beagle dog assessed as BMS-626529 formation at 5 mg/kg; format: ADME, organism-based, Canis lupus familiaris; details: in vivo
[30] = test system: Human immunodeficiency virus 1; assay: Antiviral activity against HIV1 infected in patients assessed as reduction in plasma viral load by measuring log10 viral copies at 800 mg, bid measured at day 8 (reference value: 0.02 log10 copies/ml); format: functional
[31] = test system: Human immunodeficiency virus 1; assay: Antiviral activity against HIV1 infected in patients assessed as reduction in maxmum viral RNA by measuring log10 viral copies at 800 mg, bid measured at day 8; format: functional
[32] = test system: Human immunodeficiency virus 1; assay: Selectivity ratio of EC50 for ENV pseudotyped CCR5-tropic HIV1 […] in presence of 40%human serum to EC50 for ENV pseudotyped CCR5-tropic HIV1 […] in absence of 40%human serum; format: functional
How it was run: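 Single-cycle assay: env-deleted HIV-1 firefly-luciferase reporter virus pseudotyped by transfection with the JRFL (CCR5-tropic) envelope; HeLa 67 cells infected with compound (DMSO stocks, 3-fold serial dilutions). Luciferase read 3 days post-infection.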

[33] = AUC in cynomolgus monkey at 5 mg/kg, po administered via gavage; format: ADME, organism-based, Macaca fascicularis; details: in vivo
How it was run: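 Crossover study in three male cynomolgus monkeys (10 ± 0.8 kg) with a one-week washout between routes; dosed in PEG-400/ethanol (90/10) with pH adjusted by 0.1 N NaOH. After an overnight fast, 5 mg/kg was given by oral gavage. Serial blood was drawn before dosing and at 15–1440 min.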

[34] = test system: Human immunodeficiency virus 1; assay: Antiviral activity against HIV1 infected in patients assessed as reduction in maxmum viral RNA by measuring log10 viral copies at 1800 mg, bid measured at day 8; format: functional
[35] = Half life in human liver microsomes; format: ADME, microsome
[36] = Protein binding in human plasma; format: ADME, cell-free; details: read-out: PPB (converted)
[37] = test system: Human immunodeficiency virus 1; assay: Antiviral activity against HIV1 infected in patients assessed as reduction in plasma viral load by measuring log10 viral copies at 1800 mg, bid measured at day 8; format: functional
[38] = target: Envelope glycoprotein gp160 (Human immunodeficiency virus 1, UniProt Q6QLK5); assay: Inhibition of [3H]BMS-488043 binding to HIV-1 JRFL gp120 after 1 hr by scintillation counting method
Chain of Envelope glycoprotein gp160 (Q6QLK5 whole entry): as the sequence (Q6QLK5 1-814) above

Chain of Cytochrome P450 3A4 (P08684 whole entry): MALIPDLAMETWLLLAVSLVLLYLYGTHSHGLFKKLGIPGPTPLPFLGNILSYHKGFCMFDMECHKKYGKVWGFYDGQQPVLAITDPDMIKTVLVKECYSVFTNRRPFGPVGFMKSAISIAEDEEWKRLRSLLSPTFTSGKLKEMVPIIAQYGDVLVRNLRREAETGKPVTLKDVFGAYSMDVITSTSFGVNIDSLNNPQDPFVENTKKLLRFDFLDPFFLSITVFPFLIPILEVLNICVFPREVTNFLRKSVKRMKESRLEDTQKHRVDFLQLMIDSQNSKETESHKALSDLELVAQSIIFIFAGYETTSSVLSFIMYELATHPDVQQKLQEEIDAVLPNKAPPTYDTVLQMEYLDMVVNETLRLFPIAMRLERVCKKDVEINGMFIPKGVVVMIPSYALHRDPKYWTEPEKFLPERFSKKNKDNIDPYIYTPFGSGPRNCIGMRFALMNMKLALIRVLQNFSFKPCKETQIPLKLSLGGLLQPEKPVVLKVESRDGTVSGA

Structure (SMILES): COc1cnc(-n2cncn2)c2[nH]cc(C(=O)C(=O)N3CCN(C(=O)c4ccccc4)CC3)c12
- IC50 (Cytochrome P450 3A4): 1000 nM
- bioavailability [1]: 90%
- remaining at 10 min [2]: 97%
- remaining at 10 min [3]: 83%
- half-life [4]: 2.6 h
- Vd [5]: 0.4 L/kg
- EC50 [6]: 0.09 nM
- CC50 (MT2): > 300000 nM
- Papp [7]: 14.6 ×10⁻⁶ cm/s
- AUC at 24 h [8]: 48.7 µM·h

Structure (SMILES): COc1cnc(-n2cnc(C)n2)c2c1c(C(=O)C(=O)N1CCN(C(=O)c3ccccc3)CC1)cn2COP(=O)(O)O.NC(CO)(CO)CO [FOSTEMSAVIR TROMETHAMINE]
- Drug metabolism (Homo sapiens): Dose-dependent effect
- Stability [9]: Stable
- Drug metabolism [10]: Metabolite_Detected
- Stability [11]: Stable
- Stability [12]: Stable
- Drug metabolism [13]: Metabolite_Detected
- solubility [14]: > 11000 µg/mL
- Drug metabolism [15]: Metabolite_Detected
- Drug metabolism [16]: Metabolite_Detected
- Drug metabolism [17]: Metabolite_Detected
- Drug metabolism [18]: Metabolite_Detected
- Activity (Canis familiaris [19]): Toxic

Structure (SMILES): COc1cnc(-n2cnc(C)n2)c2[nH]cc(C(=O)C(=O)N3CCN(C(=O)c4ccccc4)CC3)c12
- solubility [20]: 50 µg/mL (≈ 106 µM)
- Drug uptake [21]: Active
- bioavailability (Rattus norvegicus): 80 to 122%
- bioavailability (Cynomolgus monkey): 80 to 122%
- Drug uptake [22]: Active
- IC50 [23]: 4.59 nM
- T1/2 [24]: 7.63 h
- IC50 [25]: 87.9 nM
- AUC [26]: 61 µM·h
- CC50 (MT2): > 300000 nM
- Papp [7]: 18.2 ×10⁻⁶ cm/s
- solubility [27]: 70 µg/mL (≈ 148 µM)
- IC50 [28]: 7.09 nM
- bioavailability (Canis familiaris [29]): 80 to 122%
- AUC at 24 h [8]: 111 µM·h

Structure (SMILES): COc1ncc(OC)c2c(C(=O)C(=O)N3CCN(C(=O)c4ccccc4)CC3)c[nH]c12
- log(activity) [30]: 0.72 /ml
- log(activity) [31]: 1.5 /ml
- Ratio EC50 [32]: 1.9 - 3.7
- AUC [33]: 28 µM·h
- log(activity) [34]: 1.32 /ml
- half-life [35]: > 1.67 h
- fraction unbound [36]: 0.05
- T1/2 [24]: 0.717 h
- EC50 [6]: 0.88 nM
- AUC [26]: 43 µM·h
- CC50 (MT2): > 300000 nM
- log(activity) [37]: 0.96 /ml
- Kd [38]: 19 nM
- AUC at 24 h [8]: 15 µM·h
